Laboratory results reported in BindingDB's records for doi:10.1021/jm0310986 (Serono Pharmaceutical Research Institute, 2005).

Biological target: Mitogen-activated protein kinase 10 (Rattus norvegicus, UniProt P49187)
Assay: Inhibition of rat c-Jun N-terminal kinase 3
Method in brief: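 GST-JNK3 was preactivated overnight at room temperature with GST-JNKK2 and ATP-γ-S, then dialysed. The enzyme (0.5 µg) was incubated with biotinylated GST-c-Jun (1 µg) and 2 µM ³³P-γ-ATP in 50 mM Tris-HCl pH 8.0, 10 mM MgCl₂, 1 mM DTT and 100 µM NaVO₄ for 120 min at room temperature. Reaction stopped with EDTA; phosphorylation detected by streptavidin SPA beads and scintillation counting. Values from triplicates.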

Chain of Mitogen-activated protein kinase 10 (P49187 whole entry): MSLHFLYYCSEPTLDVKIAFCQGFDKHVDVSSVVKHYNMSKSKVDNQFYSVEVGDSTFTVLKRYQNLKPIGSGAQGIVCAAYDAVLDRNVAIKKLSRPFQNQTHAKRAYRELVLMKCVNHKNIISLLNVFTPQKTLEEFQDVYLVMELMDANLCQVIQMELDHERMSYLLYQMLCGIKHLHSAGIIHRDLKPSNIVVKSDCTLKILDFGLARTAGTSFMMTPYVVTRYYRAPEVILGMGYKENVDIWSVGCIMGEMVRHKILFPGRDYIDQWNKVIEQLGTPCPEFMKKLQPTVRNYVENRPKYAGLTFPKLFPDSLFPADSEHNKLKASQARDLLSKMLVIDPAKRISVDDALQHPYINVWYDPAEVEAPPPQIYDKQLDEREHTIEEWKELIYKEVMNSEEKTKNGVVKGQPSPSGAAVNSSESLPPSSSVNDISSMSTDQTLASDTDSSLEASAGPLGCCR

SMILES | IC50
N#CC(c1ccnc(NCCc2c[nH]cn2)n1)c1nc2ccccc2s1 (stereo not drawn) | 0.08 µM
Cc1cc(C(C#N)c2nc3ccccc3s2)nc(Cl)n1 (stereo not drawn) [(2Z)-1,3-benzothiazol-2(3H)-ylidene(2-chloro-6-methylpyrimidin-4-yl)acetonitrile] | > 5 µM
N#CC(c1ccnc(Cl)n1)c1nc2ccccc2s1 (stereo not drawn) [(2Z)-1,3-benzothiazol-2(3H)-ylidene(2-chloropyrimidin-4-yl)acetonitrile] | 0.25 µM
N#CC(c1cccc(Cl)n1)c1nc2ccccc2s1 (stereo not drawn) [(2Z)-1,3-benzothiazol-2(3H)-ylidene(6-chloropyridin-2-yl)acetonitrile] | > 5 µM
N#CC(c1ccncn1)c1nc2ccccc2s1 (stereo not drawn) [(2Z)-1,3-benzothiazol-2(3H)-ylidene(pyrimidin-4-yl)acetonitrile] | > 5 µM
N#CC(c1nc2ccccc2[nH]1)c1nc(Cl)ncc1Br (stereo not drawn) [(5-Bromo-2-chloro-pyrimidin-4-yl)-(1,3-dihydro-benzoimidazol-2-ylidene)-acetonitrile] | > 5 µM
CCOC(=O)C(c1ccnc(Cl)n1)c1nc2ccccc2s1 (stereo not drawn) [[3H-Benzothiazol-(2Z)-ylidene]-(2-chloro-pyrimidin-4-yl)-acetic acid ethyl ester] | > 5 µM
CCCN(CCC)c1nccc(C(C#N)c2nc3ccccc3s2)n1 (stereo not drawn) [[3H-Benzothiazol-(2Z)-ylidene]-(2-dipropylamino-pyrimidin-4-yl)-acetonitrile] | > 5 µM
N#CC(c1ccnc(NCCc2ccccc2)n1)c1nc2ccccc2s1 (stereo not drawn) [[3H-Benzothiazol-(2Z)-ylidene]-(2-phenethylamino-pyrimidin-4-yl)-acetonitrile] | > 5 µM
CCCNc1nccc(C(C#N)c2nc3ccccc3s2)n1 (stereo not drawn) [[3H-Benzothiazol-(2Z)-ylidene]-(2-propylamino-pyrimidin-4-yl)-acetonitrile] | > 5 µM
Cc1ccc(CCNc2nccc(C(C#N)c3nc4ccccc4s3)n2)cc1 (stereo not drawn) [[3H-Benzothiazol-(2Z)-ylidene]-[2-(2-p-tolyl-ethylamino)-pyrimidin-4-yl]-acetonitrile] | > 5 µM
N#CC(c1ccnc(NCCc2ccccn2)n1)c1nc2ccccc2s1 (stereo not drawn) [[3H-Benzothiazol-(2Z)-ylidene]-[2-(2-pyridin-2-yl-ethylamino)-pyrimidin-4-yl]-acetonitrile] | 0.25 µM
N#CC(c1ccnc(NCCc2ccc(Cl)c(Cl)c2)n1)c1nc2ccccc2s1 (stereo not drawn) [[3H-Benzothiazol-(2Z)-ylidene]-{2-[2-(3,4-dichloro-phenyl)-ethylamino]-pyrimidin-4-yl}-acetonitrile] | > 5 µM
N#CC(c1ccnc(NCCc2cccc(Cl)c2)n1)c1nc2ccccc2s1 (stereo not drawn) [[3H-Benzothiazol-(2Z)-ylidene]-{2-[2-(3-chloro-phenyl)-ethylamino]-pyrimidin-4-yl}-acetonitrile] | > 5 µM
N#CC(c1ccnc(NCCc2ccc(Br)cc2)n1)c1nc2ccccc2s1 (stereo not drawn) [[3H-Benzothiazol-(2Z)-ylidene]-{2-[2-(4-bromo-phenyl)-ethylamino]-pyrimidin-4-yl}-acetonitrile] | > 5 µM
N#CC(c1ccnc(NCCc2ccc(F)cc2)n1)c1nc2ccccc2s1 (stereo not drawn) [[3H-Benzothiazol-(2Z)-ylidene]-{2-[2-(4-fluoro-phenyl)-ethylamino]-pyrimidin-4-yl}-acetonitrile] | > 5 µM
N#CC(c1ccnc(NCc2nnn[nH]2)n1)c1nc2ccccc2s1 (stereo not drawn) [[3H-Benzothiazol-(2Z)-ylidene]-{2-[(1H-tetrazol-5-ylmethyl)-amino]-pyrimidin-4-yl}-acetonitrile] | > 5 µM
N#CC(c1ccnc(NCCc2ccc(N)cc2)n1)c1nc2ccccc2s1 (stereo not drawn) [{2-[2-(4-Amino-phenyl)-ethylamino]-pyrimidin-4-yl}-[3H-benzothiazol-(2Z)-ylidene]-acetonitrile] | 0.08 µM
